Activity calls are given as the source filed them. The rule behind the calls is not given here.

The nature of data set [1]: (§1) Inhibition of Rana catesbeiana tadpole collagenase using lathyritic rat skin collagen as substrate after 41 hrs by radial diffusion assay. The settings on record: read-out: I50. In short, it runs like this: (§2)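 Enzyme cultured from tadpole tail fin and back skin, purified by ammonium sulfate precipitation and Sephadex G-200, concentrated 20-fold by ultrafiltration at 4 °C. Gel: Tris-buffered pH 7.6, 1% agarose with 0.1% collagen, set 2 h at 20 °C, held ≥40 h at 4 °C. Wells (3.0 mm) received 15 µL enzyme ± inhibitor. Incubation 41 h at 28 °C, then 2 h at 37 °C. Lysis-zone diameter read as radial diffusion units; concentration for 50% inhibition taken.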

A short description of data set [2]: Half life of the compound in phosphate buffer with 214 ml/min oxygen flow assessed as oxidation at 0.24 mM by Ellman's method. The class given is physicochemical. In short, it runs like this: (§3)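 35 mL sample, 0.1 M phosphate buffer pH 7.4, oxygen-saturated; water-vapour-saturated O2 bubbled through via gas dispersion tube at 20 °C. 200 µL aliquots withdrawn over time; remaining SH titre measured by quantitative Ellman determination; half-time in hours.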
(Ellman's reagent forms a yellow product with free thiols.)

Data set [3] can be described thus: Half life of the compound in phosphate buffer with 360 ml/min oxygen flow assessed as oxidation at 0.16 mM by Ellman's method. The format is physicochemical. Put shortly:
as §3

Data set [4] in a line: Half life of the compound in phosphate buffer with 350 ml/min oxygen flow assessed as oxidation at 0.27 mM by Ellman's method. The class given is physicochemical. Put shortly: as §3
The nature of data set [5]: Half life of the compound in phosphate buffer with 200 ml/min oxygen flow assessed as oxidation at 0.28 mM by Ellman's method. The class given is physicochemical. In short, it runs like this:
as §3

The next data set is filed under the species Rana catesbeiana. The description is as §1. In short, it runs like this:
as §2

A short description of data set [6]: Half life of the compound in phosphate buffer with 400 ml/min oxygen flow assessed as oxidation at 0.14 mM by Ellman's method. The class given is physicochemical. Put shortly:
as §3

The subject of data set [7] is Mus musculus. Kind of data set: Toxicity in Swiss-Wistar mouse assessed as body weight gain at 418 mg/kg, ip after 3 days (reference value: 20%). The format is organism-based. Also on record: dose 418 mg/kg, route intraperitoneal. As to conditions: in vivo, 72 h.
In data set [8] the test system is Mus musculus. Kind of data set: Toxicity in Swiss-Wistar mouse assessed as body weight gain at 1980 mg/kg, ip after 3 days (reference value: 20%). As to conditions: in vivo, 72 h. The class given is organism-based. The arrangement: dose 1980 mg/kg, route intraperitoneal.
In the next data set the test system is Bacillus subtilis. The experiment in a line: Mutagenicity in repair-deficient Bacillus subtilis assessed as growth inhibition at 0.1 M. The format is toxicity, organism-based. The settings on record: in vivo. In short, it runs like this:
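Repair-deficient tester strains exposed to test compound at 0.10 M, with chloroacetaldehyde (0.10 M) as mutagen reference; growth inhibition scored.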

In data set [9] the test system is Mus musculus. The experiment in a line: Toxicity in Swiss-Wistar mouse assessed as body weight gain at 885 mg/kg, ip after 3 days (reference value: 20%). The format is organism-based. Also on record: dose 885 mg/kg, route intraperitoneal. The settings on record: in vivo, 72 h.
In data set [10] the test system is Mus musculus. The experiment in a line: Toxicity in Swiss-Wistar mouse assessed as body weight gain at 189 mg/kg, ip after 3 days (reference value: 20%). The class given is organism-based. The settings on record: in vivo, 72 h. Also on record: dose 189 mg/kg, route intraperitoneal.
Data set [11] has as its system Mus musculus. The experiment in a line: Toxicity in Swiss-Wistar mouse assessed as change in health condition at 189 to 1980 mg/kg, ip after 7 days. The class given is organism-based. Also on record: dose 189-1980 mg/kg, route intraperitoneal. As to conditions: in vivo, 168 h.
Data set [12] in a line: Half life of the compound in phosphate buffer with 214 ml/min oxygen flow assessed as oxidation at 0.25 mM by Ellman's method. The format is physicochemical. Put shortly:
as §3

For orientation: half-life means how long it takes for the measured level to halve. With `N[C@@H](CS)C(=O)O` [CYSTEINE], the IC50 in [1] was 8.7 mM. In data set [2], the half-life at 240 µM was 6.4 h. Further, the half-life at 160 µM in [3] was 5.3 h.
Consider `CC(=O)N[C@@H](CS)C(=O)O` [ACETYLCYSTEINE], for which the IC50 in data set [1] was not below 100 mM. For the same molecule, the half-life at 270 µM in data set [4] is 10.9 h. Besides, the half-life at 280 µM in data set [5] is 12.8 h.
For the molecule `N[C@@H](Cc1c[nH]cn1)C(=O)O` [HISTIDINE], the IC50 in data set [1] was not below 100 mM.
For `O=C(O)C(Br)Cc1cnc[nH]1` (racemic), the I50 result in the data set listed under Rana catesbeiana is “inactive”.
As for `Br.O=C(O)C(S)Cc1cnc[nH]1` (racemic), in [1], the IC50 is 3.8 mM. For the same molecule, in data set [6], the half-life at 140 µM was 8.7 h. Also, the Activity is 18% in the data set with Mus musculus [7]; 18% with Mus musculus [8]; “Non-toxic” with Bacillus subtilis; 23% in the data set on Mus musculus [9]; 22% in the data set with Mus musculus [10]; “Non-toxic” in the data set on Mus musculus [11]. In addition, in [12], the half-life at 250 µM was 12.7 h.

(Values after ChEMBL document CHEMBL3244197, “Mercaptoimidazolylpropionic acid hydrobromide. Inhibition of tadpole collagenase and related properties” (J Med Chem, 1978).)
